In article PMC6980386 (Traffic (Copenhagen, Denmark), 2019):

What was measured:
FL huCD4 V28K = experiment: CADA down-modulation of cellular huCD4; format: cell-based, human; settings: HEK293T, 48h
Method in brief: (§1)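 HEK293T cells, seeded overnight in DMEM with 10% serum, 1 mM sodium pyruvate and 0.075% NaHCO₃, were lipofected with full-length human CD4 (WT or mutant). Test compound in DMSO was added 6 h post-transfection as 1:5 serial dilutions (50–0.016 μM) for 48 h. Surface CD4 was stained with FITC/APC anti-CD4 (SK3) and read by flow cytometry. IC50 is 50% of the untreated signal, from four-parameter fits of ≥3 replicate experiments. FC is mutant/WT mean IC50.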

[1] = target: truncated huCD4 D1D2 Q15A (Homo sapiens, UniProt P01730, Q15A); experiment: Cell-free in vitro translation and translocation; format: biochemical
Method in brief: (§2)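 Truncated huCD4 D1D2 (lacking glycosylation sites and membrane anchor) was made by PCR and transcribed with T7. Proteinase K protection ran 30 min on ice and was quenched with PMSF. Products were separated by SDS-PAGE and imaged by phosphor imaging. The SP-cleaved band was normalised to the matching control. Data are from 2–5 independent experiments, compared with WT by Welch t test.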

FL huCD4 P20A = FL huCD4 P20A (Homo sapiens, UniProt P01730, P20A); experiment: CADA down-modulation of cellular huCD4; format: cell-based
Method in brief: as §1

FL huCD4 N2A = FL huCD4 N2A (Homo sapiens, UniProt P01730, N2A); experiment: CADA down-modulation of cellular huCD4; format: cell-based
Method in brief: as §1

huCD4_1–32-YFP Q15A = huCD4_1–32-YFP Q15A (Homo sapiens, UniProt P01730, Q15A); experiment: CADA inhibition of huCD4_1–32-YFP secretion; format: cell-based
Method in brief: (§3)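 HEK293T cells were grown in DMEM with 10% FBS and 10 mM HEPES, seeded and left to adhere overnight, then transiently transfected with plasmid by Lipofectamine. Test compound was added 6 h after transfection as a 1:5 serial dilution (50 to 0.016 μM) for 48 h. Secreted YFP in the supernatant was captured on GFP-Trap magnetic beads for 1 h, washed with PBS and measured by flow cytometry. IC50 is the concentration that halves the signal relative to the untreated control, taken from a four-parameter fit of at least three replicate experiments. FC is the mutant mean IC50 divided by the WT mean IC50.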

FL huCD4 T23A = FL huCD4 T23A (Homo sapiens, UniProt P01730, T23A); experiment: CADA down-modulation of cellular huCD4; format: cell-based
Method in brief: as §1

sortilin = settings: second substrate, proteomic study; cited from earlier work
bovine pre-prolactin = settings: cited from earlier work
huCD4_1–32-YFP K32A = huCD4_1–32-YFP K32A (Homo sapiens, UniProt P01730, K32A); experiment: CADA inhibition of huCD4_1–32-YFP secretion; format: cell-based; settings: read-out: Secreted YFP IC50 (μM) Mean, HEK293T, CADA 48h
Method in brief: as §3

huCD4_1–32-YFP V28A = huCD4_1–32-YFP V28A (Homo sapiens, UniProt P01730, V28A); experiment: CADA inhibition of huCD4_1–32-YFP secretion; format: cell-based
Method in brief: as §3

FL huCD4 L12A = FL huCD4 L12A (Homo sapiens, UniProt P01730, L12A); experiment: CADA down-modulation of cellular huCD4; format: cell-based
Method in brief: as §1

huCD4_1–32-YFP P6A = huCD4_1–32-YFP P6A (Homo sapiens, UniProt P01730, P6A); experiment: CADA inhibition of huCD4_1–32-YFP secretion; format: cell-based
Method in brief: as §3

[2] = target: truncated huCD4 D1D2 Q15A;P20A (Homo sapiens, UniProt P01730, P20A/Q15A); experiment: Cell-free in vitro translation and translocation; format: biochemical
Method in brief: as §2

FL huCD4 G4A = FL huCD4 G4A (Homo sapiens, UniProt P01730, G4A); experiment: CADA down-modulation of cellular huCD4; format: cell-based
Method in brief: as §1

huCD4_1–32-YFP P20A = huCD4_1–32-YFP P20A (Homo sapiens, UniProt P01730, P20A); experiment: CADA inhibition of huCD4_1–32-YFP secretion; format: cell-based
Method in brief: as §3

FL huCD4 K26A = FL huCD4 K26A (Homo sapiens, UniProt P01730, K26A); experiment: CADA down-modulation of cellular huCD4; format: cell-based
Method in brief: as §1

huCD4_1–32-YFP T23A = huCD4_1–32-YFP T23A (Homo sapiens, UniProt P01730, T23A); experiment: CADA inhibition of huCD4_1–32-YFP secretion; format: cell-based
Method in brief: as §3

FL huCD4 R8E = FL huCD4 R8E (Homo sapiens, UniProt P01730, R8E); experiment: CADA down-modulation of cellular huCD4; format: cell-based; settings: HEK293T, 48h
Method in brief: as §1

FL huCD4 K26R = FL huCD4 K26R (Homo sapiens, UniProt P01730, K26R); experiment: CADA down-modulation of cellular huCD4; format: cell-based; settings: HEK293T, 48h
Method in brief: as §1

FL huCD4 V13L;A17L = FL huCD4 V13L;A17L (Homo sapiens, UniProt P01730, A17L/V13L); experiment: CADA down-modulation of cellular huCD4; format: cell-based; settings: HEK293T, 48h
Method in brief: as §1

huCD4_1–32-YFP Q24A = huCD4_1–32-YFP Q24A (Homo sapiens, UniProt P01730, Q24A); experiment: CADA inhibition of huCD4_1–32-YFP secretion; format: cell-based
Method in brief: as §3

FL huCD4 L10A = FL huCD4 L10A (Homo sapiens, UniProt P01730, L10A); experiment: CADA down-modulation of cellular huCD4; format: cell-based
Method in brief: as §1

FL huCD4 K32A = FL huCD4 K32A (Homo sapiens, UniProt P01730, K32A); experiment: CADA down-modulation of cellular huCD4; format: cell-based; settings: read-out: Cellular huCD4 IC50 (μM) Mean, HEK293T, CADA 48h
Method in brief: as §1

FL huCD4 K26E = FL huCD4 K26E (Homo sapiens, UniProt P01730, K26E); experiment: CADA down-modulation of cellular huCD4; format: cell-based; settings: HEK293T, 48h
Method in brief: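 Transient transfection of HEK293T cells (Lipofectamine), seeded the night before. Test compound added 6 h post-transfection as a serial 1:5 dilution from 50 to 0.016 μM, then 48 h culture. Surface CD4 stained with FITC- or APC-labelled anti-human CD4 (clone SK3) and read by flow cytometry. IC50 is the concentration reducing signal to 50% of untreated control, interpolated from four-parameter curves (≥3 replicate experiments; 95% CI).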

[3] = + less, − more sensitive to CADA
[4] = read-out: Cellular huCD4 IC50 (μM) Mean, HEK293T, CADA 48h
[5] = read-out: Secreted YFP IC50 (μM) Mean, HEK293T, CADA 48h

C=C1CN(S(=O)(=O)c2ccc(C)cc2)CCCN(Cc2ccccc2)CCCN(S(=O)(=O)c2ccc(C)cc2)C1 [CADA, Cyclotriazadisulfonamide]
increase in sensitivity to CADA (smaller IC50) relative to WT (FL huCD4 V28K): more than 3 fold | inhibitory effect of CADA on protein translocation compared to WT ([1]; 15 μM CADA): significantly reduced | impact of CADA on co-translational translocation ([1]; increasing doses of CADA): significantly reduced | Cellular huCD4 FC (fold change of mean IC50 relative to WT) (FL huCD4 P20A; [3]): +4.4 | IC50 (FL huCD4 P20A; [4]): 2.35 µM | Cellular huCD4 FC (fold change of mean IC50 relative to WT) (FL huCD4 N2A; [3]): +1.4 | IC50 (FL huCD4 N2A; [4]): 0.73 µM | Secreted YFP FC (fold change of mean IC50 relative to WT) (huCD4_1–32-YFP Q15A; [3]): >+39 | IC50 (huCD4_1–32-YFP Q15A; [5]): > 50 µM | Cellular huCD4 FC (fold change of mean IC50 relative to WT) (FL huCD4 T23A; [3]): +1.6 | IC50 (FL huCD4 T23A; [4]): 0.87 µM | susceptibility of sortilin to CADA (sortilin): lower susceptibility to the compound as compared to huCD4 | sensitivity of bovine pre-prolactin to CADA (bovine pre-prolactin): completely resistant to CADA | IC50 (huCD4_1–32-YFP K32A): 17.6 µM | Secreted YFP FC (fold change of mean IC50 relative to WT) (huCD4_1–32-YFP V28A; [3]): −1.8 | IC50 (huCD4_1–32-YFP V28A; [5]): 0.72 µM | enhanced CADA sensitivity relative to WT (FL huCD4 L12A): 8 fold | Cellular huCD4 FC (fold change of mean IC50 relative to WT) (FL huCD4 L12A; [3]): −7.7 | IC50 (FL huCD4 L12A; [4]): 0.07 µM | Secreted YFP FC (fold change of mean IC50 relative to WT) (huCD4_1–32-YFP P6A; [3]): −2.3 | IC50 (huCD4_1–32-YFP P6A; [5]): 0.55 µM | inhibitory effect of CADA on protein translocation compared to WT ([2]; 15 μM CADA): responded significantly less to CADA | effect of CADA on co-translational translocation ([2]; increasing doses of CADA): full resistance to CADA | Cellular huCD4 FC (fold change of mean IC50 relative to WT) (FL huCD4 G4A; [3]): −1.5 | IC50 (FL huCD4 G4A; [4]): 0.35 µM | Secreted YFP FC (fold change of mean IC50 relative to WT) (huCD4_1–32-YFP P20A; [3]): >+39 | IC50 (huCD4_1–32-YFP P20A; [5]): > 50 µM | Cellular huCD4 FC (fold change of mean IC50 relative to WT) (FL huCD4 K26A; [3]): +2.7 | IC50 (FL huCD4 K26A; [4]): 1.44 µM | Secreted YFP FC (fold change of mean IC50 relative to WT) (huCD4_1–32-YFP T23A; [3]): +1.9 | IC50 (huCD4_1–32-YFP T23A; [5]): 2.36 µM | sensitivity to CADA (FL huCD4 R8E): reduced sensitivity to CADA | sensitivity to CADA (FL huCD4 K26R): kept full sensitivity to CADA | sensitivity to CADA (FL huCD4 V13L;A17L): nearly full resistance to CADA | Secreted YFP FC (fold change of mean IC50 relative to WT) (huCD4_1–32-YFP Q24A; [3]): +3.3 | IC50 (huCD4_1–32-YFP Q24A; [5]): 4.22 µM | Cellular huCD4 FC (fold change of mean IC50 relative to WT) (FL huCD4 L10A; [3]): −2.7 | IC50 (FL huCD4 L10A; [4]): 0.2 µM | IC50 (FL huCD4 K32A): 1.42 µM | sensitivity to CADA (FL huCD4 K26E): copied the alanine substitution phenotypes
